INS promoter act – TRM-6 insulin promoter activation; hit rate 0.81% among 130,000; activation, % at 2 µM; TRM-6 cells, insulin promoter eGFP reporter, imaging; plate-scaled: unstimulated 0, stimulated control 100;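 active = activation at 2 µM above a set limit, confirmed on inspection of the cell images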;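 note: share of cells whose green reporter signal exceeds an intensity cutoff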
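System: human fetal islet-derived TRM-6 cells with tamoxifen-inducible insulin promoter–eGFP reporter; input: seeding density of 1,000 cells per well; buffer or medium: Low-glucose (5.5 mM) medium with tamoxifen; incubation: compound exposure 48 h, 37 °C; measured by: high-content imaging of fixed cells with Hoechst nuclear stain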
An asterisk follows results filed as active. Shown is part of a subset that was picked to be rich in hits.

SMILES	INS promoter act
C=CCNC(=O)c1ccccc1NC(=O)C1COc2ccccc2O1 (configuration not stated)	471.4*
CN(C)Cc1nc2ccccc2c(=O)n1CC(=O)Nc1cccc(S(=O)(=O)N2CCOCC2)c1	5.6
COc1cc2c(cc1OC)-c1cc(OCc3ccccc3Cl)nc(=O)n1CC2	-65.6
COc1nc(N(CC(N)=O)S(=O)(=O)c2ccccc2)nc(C)c1Cl	-7.7
CC(C)(C)OC(=O)NCc1nc(N)n[nH]1	-7.1
COc1ccc2[nH]c(=O)c(CN(C(=O)c3cccnc3)c3ccccc3OC)cc2c1	8.1
CC(C)C(c1nnnn1Cc1ccc(F)cc1)N1CCN(Cc2ccc3c(c2)OCO3)CC1 (configuration not stated)	121.4*
CCOc1ccc(S(=O)(=O)NCCC(=O)OCN2C(=O)c3ccccc3C2=O)cc1	0.0
Cc1nc2cc(-n3ccc(=O)cc3)ccc2n1-c1ccccc1	-8.3
CC1CCCC(NC(=S)Nc2ccc(SC(F)F)cc2)C1C (configuration not stated)	-8.6
Cc1cc(C(=O)O)c(CSCc2cc(C(=O)O)oc2C)o1	3.1
Cn1cnnc1SCC(=O)N(Cc1ccc2c(c1)OCO2)C1(C(=O)NC2CCCCC2)CCCC1	7.1
COc1ccc(NS(=O)(=O)c2cc(N/C(=N\S(=O)(=O)c3ccccc3)c3ccc(F)cc3)ccc2Cl)cc1	76.0*
Cc1ccc(C(=O)O)cc1-c1ccc(C=C2C(=O)c3ccccc3C2=O)o1	0.0
CCC1Oc2nc(SC)nnc2-c2ccccc2N1C(=O)c1ccccc1 (configuration not stated)	-7.7
N=C1SCC(=O)N1c1ncc(Cc2cccc(Cl)c2)s1	408.3*
O=C(N/N=C1\CC2CC=CC12)c1ccc(O)cc1 (configuration not stated)	406.7*
O=C(O)c1cccc(NC(=O)C2C3C=CC(C3)C2C(=O)O)c1 (configuration not stated)	4.9
CC1(C)Cc2c(C#N)c(NCCc3ccccc3)nc(-c3ccco3)c2CO1	0.0
CCOc1ccc(N2C(=O)/C(=C/c3cccs3)N(C)C2=S)cc1	0.0
Cc1ccccc1NC(=O)c1cccc2nc3ccccc3nc12	233.3*
Cc1cnc(C(=O)OCC(=O)Nc2cc(Cl)cc(Cl)c2)cn1	9.1
O=C(c1cc(-c2cccs2)nc2ccccc12)N1CCN(c2ccccc2O)CC1	0.0
Cc1ccc2c(C(=O)CN3CCOCC3)c(C)[nH]c2c1	-2.6
CC(=O)Nc1ccc(S(=O)(=O)NCc2csc(-c3cccnc3)n2)cc1	-43.0
SMILES	INS promoter act
COC(=O)c1cc(OC)c(OC)cc1NC(=O)c1c(-c2ccccc2)noc1C	5.3
Cc1ccc(CNC(=O)CSc2nc3ccsc3c(=O)n2NC(=O)c2ccccc2)cc1	5.4
CCCC(=O)Nc1ccc(Br)c(Cl)c1	442.9*
Cc1[nH]c2ccccc2c1/C=N/NC(=O)c1cc(-c2cccs2)[nH]n1	7.1
Nc1nc(SCc2ccccc2Cl)ns1	176.9
CCc1c(C)c(C#N)c2nc3ccccc3n2c1Cl	153.3
Cc1ccc(C(=O)N/C(N)=N/c2nc3ccccc3o2)cc1	-4.3
CCN(CC)c1ccc2c(Cl)c(Br)c(=O)oc2c1	133.3*
CCn1ncc(Cl)c1C(=O)NC(=S)Nc1c(C)cc(C)cc1[N+](=O)[O-]	292.9*
O=c1[nH]c2cc3c(cc2cc1CN(CCCO)Cc1nnnn1Cc1ccc(F)cc1)OCO3	0.0
CC(=O)N1N=C(c2ccncc2)OC12CCCC2	542.9*
O=C(CSCc1ccccc1)N1CCN(c2ccccc2)CC1	117.6
Cc1noc(C)c1S(=O)(=O)N1CCC(C(=O)NCCc2ccc(S(N)(=O)=O)cc2)CC1	-9.6
COc1ccc(N(C(=O)c2ccco2)S(=O)(=O)c2cc(OC)ccc2OC)cc1	0.0
Cc1nnc(N2CCOCC2)c2nn(-c3cccc(Cl)c3)c(C)c12	233.3*
COCCn1c(SCc2ccccc2F)nc2ccccc2c1=O	-9.1
Cc1cc(NS(=O)(=O)c2ccc(NC(=O)CCCOc3ccc(Cl)cc3)cc2)no1	127.3*
COc1ccc(N2CCN(C(=O)CCNC(=O)c3ccccc3)CC2)cc1	-5.3
COc1ccc(N=C2S/C(=C\c3cccs3)C(=O)N2CC(C)C)cc1	-3.3
O=[N+]([O-])c1ccc(N/N=C2\CC3CC=CC23)cc1 (configuration not stated)	0.0
CSc1ccc(OC2CCCCC2NS(=O)(=O)c2ccc(Cl)cc2)cc1 (configuration not stated)	-100.0
Cc1ccc(C(=O)N2CCN(C(=O)CN3CCOCC3)C2)cc1	-3.6
CC(C)C(=O)Nc1cccc(NC(=O)c2cc3ccccc3o2)c1	-78.6
N#C/C(=C\c1sc(N2CCOCC2)nc1-c1ccccc1)C(=O)Nc1cccc2ccccc12	222.6*
CCC(C(=O)NC1CCCC1)N(C(=O)Cn1nnc(-c2ccc(C)cc2)n1)C1CCCC1 (configuration not stated)	8.1
SMILES	INS promoter act
CNC(=O)/C(C#N)=C\c1ccc(CNS(=O)(=O)c2ccc(Cl)cc2)o1	-6.7
CCCCNC(=O)C1CC(c2ccccc2[N+](=O)[O-])=NO1 (configuration not stated)	161.3*
CCOC(=O)Nc1cccc(OCC(=O)Nc2ccccc2OC)c1	-10.0
CSc1cccc(NC(=O)CSc2ccc(C)cc2)c1	-6.7
CCN(CC)CCn1cnc2c([nH]c3cccc(OC)c32)c1=O	-9.5
O=C(NNS(=O)(=O)c1ccccc1[N+](=O)[O-])c1cccc(Cl)c1	-7.7
N#Cc1c(N)nc2c(c1-c1ccncc1)CCCCCC2	450.0*
O=C(CSc1nc2ccccc2s1)NNC(=S)Nc1ccccc1	-3.2
COC(=O)C1C(=O)NCC1c1ccccc1 (configuration not stated)	242.9
CCC1=C(OC(=O)c2ccccc2)C(C)(C)C(c2ccccc2)OC1=O (configuration not stated)	-2.8
CN(CC(=O)Nc1ccc(S(=O)(=O)N2CCCC2)cc1)CC(=O)Nc1cccc(F)c1	220.0*
O=S(=O)(c1cccc(S(=O)(=O)N2CCC(Cc3ccccc3)CC2)c1)N1CCOCC1	2.6
CCOc1ccc(CC(=O)Nc2ccc(NC(=O)c3ccco3)cc2)cc1OCC	100.0*
N#CC(C(=O)C1CCCCC1)c1nc2ccccc2[nH]1 (configuration not stated)	190.5
CCCC(=O)Nc1ccc(C(=O)N2CCCC2)cc1	-2.6
O=C(NCc1ccc(OC(F)(F)F)cc1)C1CC(c2ccccc2[N+](=O)[O-])=NO1 (configuration not stated)	-7.3
CCOCCc1nnc(NC(=O)Cc2ccccc2)s1	0.0
C/C(=N\NC(=O)c1cccc(Cl)c1)c1cccc(NC(=O)C(C)C)c1	2.7
N/C(Cc1ccc([N+](=O)[O-])cc1)=N\OC(=O)c1ccc2ccccc2c1	-8.7
CCOc1cc(NC(=S)NCC(C)C)c(OCC)cc1NC(=O)c1ccco1	-6.7
COCCN(C(=O)CSc1nnc(C)n1-c1ccccc1)c1c(N)n(Cc2ccccc2)c(=O)[nH]c1=O	-3.3
C/C(=N\N1CCN(C2c3ccccc3-c3ccccc32)CC1)c1ccco1	-8.3
O=C(c1ccc(CNS(=O)(=O)c2cccc(C(F)(F)F)c2)cc1)N1CCOCC1	21.4
COc1cc2c(cc1OC)C(c1cc3cc4c(cc3[nH]c1=O)OCO4)N(C(=O)C(C)C)CC2 (configuration not stated)	138.9
FC(F)(F)c1cnc(Sc2nnc(-c3cccs3)n2CC2CCCO2)c(Cl)c1 (configuration not stated)	-8.1

Screening results from PubChem BioAssay.
